Results on nine molecules are retold here after ChEMBL document CHEMBL1145835, “Novel potent 5-HT(1F) receptor agonists: structure-activity studies of a series of substituted N-[3-(1-methyl-4-piperidinyl)-1H-pyrrolo[3,2-b]pyridin-5-yl]amides” (J Med Chem, 2003).

In assay [1] the target is T1, 5-hydroxytryptamine receptor 1F (Homo sapiens) (UniProt P30939).
T1 sequence (whole entry): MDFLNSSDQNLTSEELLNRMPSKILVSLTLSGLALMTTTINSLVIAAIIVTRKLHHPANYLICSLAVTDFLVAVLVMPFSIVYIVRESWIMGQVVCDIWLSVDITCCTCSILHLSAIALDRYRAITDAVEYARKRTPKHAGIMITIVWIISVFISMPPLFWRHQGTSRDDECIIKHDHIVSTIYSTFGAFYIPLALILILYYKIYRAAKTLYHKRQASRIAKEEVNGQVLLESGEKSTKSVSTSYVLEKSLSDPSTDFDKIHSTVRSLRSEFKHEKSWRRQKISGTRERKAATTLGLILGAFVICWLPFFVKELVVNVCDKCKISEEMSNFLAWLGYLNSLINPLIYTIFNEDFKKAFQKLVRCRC
Briefly: Maximum stimulation of [35S]GTP-gamma-S, binding expressed relative to the maximal effect of 5-hydroxytryptamine […]. The class given is functional.

For assay [2], the target named is T2, 5-hydroxytryptamine receptor 1F (Homo sapiens, UniProt P30939).
T2 sequence (P30939 whole entry): T1 sequence (whole entry)
Put plainly: In vitro effective concentration for stimulation of [35S]GTP-gamma-S, binding in mouse LM(tk-)cells expressing the human 5-hydroxytryptamine 1F receptor. The class given is functional. A general note: GTPγS resists hydrolysis and so accumulates on activated G proteins.

For assay [3], the target named is T2, 5-hydroxytryptamine receptor 1F. Briefly: In vitro binding affinity was determined by radioligand binding assay using cell line expressing human 5-hydroxytryptamine 1F receptor. In a few lines:
(§1)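 Ki (nM) from radioligand binding on cell lines each expressing one human serotonin receptor subtype. Values are means of at least three determinations with SEM. ND: Ki not determined, when a 10⁻⁷ M test ligand gave <50% displacement of radioligand.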

The species named for assay [4] is Oryctolagus cuniculus. Briefly: In vitro contractile response in rabbit saphenous vein. In kind it is functional. In a few lines:
(§2)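 Rabbit saphenous vein rings. Maximal contraction is expressed as % of the contraction induced by KCl (67 mM), with the concentration giving the maximal response recorded. Means (SEM) of three to seven determinations.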

Assay [5] concerns the target T2, 5-hydroxytryptamine receptor 1F. Put plainly: In vitro effective concentration for stimulation of [35S]GTP-gamma-S, binding in mouse LM(tk-)cells expressing the human 5-HT1F receptor. The class given is functional.
Assay [6] is filed under the species Oryctolagus cuniculus. Put plainly: In vitro concentration of maximum contractile response in rabbit saphenous vein. The class given is functional. In short, it runs like this:
as §2

The target of assay [7] is 5-hydroxytryptamine receptor 1B (Homo sapiens, UniProt P28222). Briefly: In vitro binding affinity by radioligand binding assay using cell line expressing human 5-hydroxytryptamine 1B receptor. In short, it runs like this:
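Ki (nM) from radioligand binding on cell lines each expressing one human serotonin receptor subtype. Values are means of at least three determinations with SEM.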

Assay [8] deals with 5-hydroxytryptamine receptor 1D (Homo sapiens, UniProt P28221). Briefly: In vitro binding affinity by radioligand binding assay using cell line expressing human 5-hydroxytryptamine 1D receptor. In a few lines:
as §1

Assay [9] deals with T3, 5-hydroxytryptamine receptor 1A (Homo sapiens, UniProt P08908).
T3 sequence (P08908 whole entry): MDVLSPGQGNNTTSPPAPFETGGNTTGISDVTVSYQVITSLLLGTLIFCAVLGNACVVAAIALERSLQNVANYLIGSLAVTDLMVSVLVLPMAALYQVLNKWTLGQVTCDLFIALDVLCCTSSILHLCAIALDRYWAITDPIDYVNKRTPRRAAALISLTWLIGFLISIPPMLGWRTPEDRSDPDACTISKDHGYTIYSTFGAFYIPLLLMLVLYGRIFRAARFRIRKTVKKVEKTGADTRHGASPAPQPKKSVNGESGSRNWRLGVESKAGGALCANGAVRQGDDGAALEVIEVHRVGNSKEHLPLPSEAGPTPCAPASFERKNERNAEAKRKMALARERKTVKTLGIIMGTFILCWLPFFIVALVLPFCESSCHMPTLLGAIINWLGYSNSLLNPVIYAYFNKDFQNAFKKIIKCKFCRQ
Briefly: In vitro binding affinity by radioligand binding assay using cell line expressing human 5-hydroxytryptamine 1A receptor. In short, it runs like this:
as §1

Assay [10] concerns Cavia porcellus. Put plainly: In vivo efficacy in neurogenic plasma protein extravasation screen using guinea pig neurogenic PPE assay (1 ng/kg, po) at 24 hr postdose. The class given is functional. In a few lines: (§3)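 Guinea pig neurogenic dural PPE screen. Single oral dose of 1 ng/kg, then unilateral trigeminal ganglion stimulation with Evan's blue-labelled plasma protein leakage. Read-out is the fluorescence ratio of stimulated to unstimulated dura at 1 h or 24 h postdose. A ratio near 1 means full efficacy; near 1.8 means ineffective.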

In assay [11] the test system is Cavia porcellus. Briefly: In vivo efficacy in neurogenic plasma protein extravasation screen using guinea pig neurogenic PPE assay (1 ng/kg, po) at 1 hr postdose. The class given is functional. In short, it runs like this: as §3
Assay [12] addresses T4, 5-hydroxytryptamine receptor 2C (Homo sapiens, UniProt P28335).
T4 sequence (P28335 whole entry): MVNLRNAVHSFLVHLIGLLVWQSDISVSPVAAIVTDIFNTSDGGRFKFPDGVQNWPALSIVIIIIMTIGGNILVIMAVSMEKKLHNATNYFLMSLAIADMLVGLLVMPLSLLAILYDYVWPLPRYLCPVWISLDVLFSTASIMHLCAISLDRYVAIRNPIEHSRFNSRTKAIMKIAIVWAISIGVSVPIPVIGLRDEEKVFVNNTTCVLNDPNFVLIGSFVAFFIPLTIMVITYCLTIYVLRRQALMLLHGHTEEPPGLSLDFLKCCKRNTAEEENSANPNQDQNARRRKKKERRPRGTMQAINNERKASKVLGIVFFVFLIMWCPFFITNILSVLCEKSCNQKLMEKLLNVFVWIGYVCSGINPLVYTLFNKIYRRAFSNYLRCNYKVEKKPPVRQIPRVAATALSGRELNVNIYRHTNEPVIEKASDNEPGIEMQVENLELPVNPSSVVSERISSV
Put plainly: In vitro binding affinity by radioligand binding assay using cell line expressing human 5-hydroxytryptamine 2C receptor.

Assay [13] concerns the target 5-hydroxytryptamine receptor 6 (Homo sapiens, UniProt P50406). Put plainly: In vitro binding affinity by radioligand binding assay using cell line expressing human 5-hydroxytryptamine 6 receptor.
The target of assay [14] is 5-hydroxytryptamine receptor 2B (Homo sapiens, UniProt P41595). Put plainly: In vitro binding affinity by radioligand binding assay using cell line expressing human 5-hydroxytryptamine 2B receptor.
Assay [15] concerns the target 5-hydroxytryptamine receptor 4 (Homo sapiens, UniProt Q13639). Put plainly: In vitro binding affinity by radioligand binding assay using cell line expressing human 5-hydroxytryptamine 4 receptor.
Assay [16] concerns the target 5-hydroxytryptamine receptor 2A (Homo sapiens, UniProt P28223). Put plainly: In vitro binding affinity by radioligand binding assay using cell line expressing human 5-hydroxytryptamine 2A receptor.
The target of assay [17] is 5-hydroxytryptamine receptor 1E (Homo sapiens, UniProt P28566). Briefly: In vitro binding affinity by radioligand binding assay using cell line expressing human 5-hydroxytryptamine 1E receptor.
For assay [18], the target named is 5-hydroxytryptamine receptor 7 (Homo sapiens, UniProt P34969). Put plainly: In vitro binding affinity by radioligand binding assay using cell line expressing human 5-hydroxytryptamine 7 receptor.

Bounds are passed on as bounds.

Chain of 5-hydroxytryptamine receptor 1B (P28222 whole entry): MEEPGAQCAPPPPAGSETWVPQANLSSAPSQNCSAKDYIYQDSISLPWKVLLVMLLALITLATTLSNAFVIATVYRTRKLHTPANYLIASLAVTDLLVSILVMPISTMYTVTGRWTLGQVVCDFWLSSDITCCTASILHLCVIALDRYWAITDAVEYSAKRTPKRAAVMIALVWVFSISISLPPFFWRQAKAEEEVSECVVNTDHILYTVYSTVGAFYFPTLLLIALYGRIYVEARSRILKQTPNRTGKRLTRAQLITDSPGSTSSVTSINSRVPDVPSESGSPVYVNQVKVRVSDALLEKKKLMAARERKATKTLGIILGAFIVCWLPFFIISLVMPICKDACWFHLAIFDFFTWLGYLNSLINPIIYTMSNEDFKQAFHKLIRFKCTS
Chain of 5-hydroxytryptamine receptor 1D (P28221 whole entry): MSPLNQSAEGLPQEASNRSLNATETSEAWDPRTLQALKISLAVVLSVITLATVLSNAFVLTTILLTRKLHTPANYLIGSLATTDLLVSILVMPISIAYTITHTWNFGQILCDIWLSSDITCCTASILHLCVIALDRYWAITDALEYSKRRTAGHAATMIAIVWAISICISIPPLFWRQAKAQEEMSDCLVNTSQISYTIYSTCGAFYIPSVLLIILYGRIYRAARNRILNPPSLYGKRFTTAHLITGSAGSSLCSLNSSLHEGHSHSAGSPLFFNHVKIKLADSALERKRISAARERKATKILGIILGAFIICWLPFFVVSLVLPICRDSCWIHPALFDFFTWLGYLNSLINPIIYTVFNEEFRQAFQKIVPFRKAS
Chain of 5-hydroxytryptamine receptor 1E (P28566 whole entry): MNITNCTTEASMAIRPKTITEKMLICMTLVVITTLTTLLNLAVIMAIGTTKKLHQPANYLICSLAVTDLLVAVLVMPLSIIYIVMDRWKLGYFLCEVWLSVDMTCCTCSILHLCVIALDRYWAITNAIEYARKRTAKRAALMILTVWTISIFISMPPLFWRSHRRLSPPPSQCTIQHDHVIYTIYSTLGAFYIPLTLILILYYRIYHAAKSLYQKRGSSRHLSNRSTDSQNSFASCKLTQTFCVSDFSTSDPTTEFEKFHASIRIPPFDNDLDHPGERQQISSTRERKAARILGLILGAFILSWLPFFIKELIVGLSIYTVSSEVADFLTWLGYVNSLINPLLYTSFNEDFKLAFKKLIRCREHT
Chain of 5-hydroxytryptamine receptor 2A (P28223 whole entry): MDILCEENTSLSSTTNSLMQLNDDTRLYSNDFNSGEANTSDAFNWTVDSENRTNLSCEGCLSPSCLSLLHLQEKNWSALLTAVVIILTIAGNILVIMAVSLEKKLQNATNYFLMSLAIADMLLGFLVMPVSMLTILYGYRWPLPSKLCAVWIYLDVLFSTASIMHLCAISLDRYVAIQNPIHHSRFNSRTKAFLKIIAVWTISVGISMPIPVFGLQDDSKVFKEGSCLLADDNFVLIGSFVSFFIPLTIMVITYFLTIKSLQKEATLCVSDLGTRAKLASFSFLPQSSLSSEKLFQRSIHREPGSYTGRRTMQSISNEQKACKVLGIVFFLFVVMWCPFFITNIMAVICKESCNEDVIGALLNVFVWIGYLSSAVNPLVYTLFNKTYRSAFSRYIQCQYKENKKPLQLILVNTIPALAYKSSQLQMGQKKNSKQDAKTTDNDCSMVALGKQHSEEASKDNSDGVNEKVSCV
Chain of 5-hydroxytryptamine receptor 6 (P50406 whole entry): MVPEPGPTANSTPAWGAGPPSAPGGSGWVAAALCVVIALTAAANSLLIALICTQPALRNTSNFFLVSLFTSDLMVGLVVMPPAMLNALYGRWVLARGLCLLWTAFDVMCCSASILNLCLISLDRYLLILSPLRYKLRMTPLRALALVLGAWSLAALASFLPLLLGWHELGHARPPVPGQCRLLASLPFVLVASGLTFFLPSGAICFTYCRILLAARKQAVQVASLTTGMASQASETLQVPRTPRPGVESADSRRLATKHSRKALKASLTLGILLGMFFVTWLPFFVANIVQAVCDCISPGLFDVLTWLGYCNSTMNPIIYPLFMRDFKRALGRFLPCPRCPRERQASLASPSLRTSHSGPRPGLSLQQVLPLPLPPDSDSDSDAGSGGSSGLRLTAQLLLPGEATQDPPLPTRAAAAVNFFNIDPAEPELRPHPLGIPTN
Chain of 5-hydroxytryptamine receptor 2B (P41595 whole entry): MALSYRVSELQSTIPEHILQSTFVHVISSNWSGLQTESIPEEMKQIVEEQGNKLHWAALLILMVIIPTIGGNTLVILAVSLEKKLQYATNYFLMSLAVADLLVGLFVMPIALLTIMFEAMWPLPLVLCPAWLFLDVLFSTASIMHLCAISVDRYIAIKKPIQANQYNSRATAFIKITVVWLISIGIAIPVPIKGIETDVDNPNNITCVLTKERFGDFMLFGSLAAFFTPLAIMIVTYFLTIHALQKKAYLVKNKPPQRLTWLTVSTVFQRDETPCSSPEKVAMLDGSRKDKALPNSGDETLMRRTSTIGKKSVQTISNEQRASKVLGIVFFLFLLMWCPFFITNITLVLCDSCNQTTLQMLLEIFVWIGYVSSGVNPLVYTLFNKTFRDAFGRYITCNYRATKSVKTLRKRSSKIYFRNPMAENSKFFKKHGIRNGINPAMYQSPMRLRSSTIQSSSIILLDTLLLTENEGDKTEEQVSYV
Chain of 5-hydroxytryptamine receptor 4 (Q13639 whole entry): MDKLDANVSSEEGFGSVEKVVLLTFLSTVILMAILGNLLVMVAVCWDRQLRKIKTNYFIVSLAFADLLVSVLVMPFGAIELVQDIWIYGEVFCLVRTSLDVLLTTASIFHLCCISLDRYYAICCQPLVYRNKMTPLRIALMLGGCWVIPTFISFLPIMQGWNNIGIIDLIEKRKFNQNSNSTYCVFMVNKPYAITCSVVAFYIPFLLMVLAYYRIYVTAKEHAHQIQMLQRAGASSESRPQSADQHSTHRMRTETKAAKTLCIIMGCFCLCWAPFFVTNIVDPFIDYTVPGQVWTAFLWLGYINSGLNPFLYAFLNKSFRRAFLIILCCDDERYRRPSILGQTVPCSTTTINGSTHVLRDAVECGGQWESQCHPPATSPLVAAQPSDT
Chain of 5-hydroxytryptamine receptor 7 (P34969 whole entry): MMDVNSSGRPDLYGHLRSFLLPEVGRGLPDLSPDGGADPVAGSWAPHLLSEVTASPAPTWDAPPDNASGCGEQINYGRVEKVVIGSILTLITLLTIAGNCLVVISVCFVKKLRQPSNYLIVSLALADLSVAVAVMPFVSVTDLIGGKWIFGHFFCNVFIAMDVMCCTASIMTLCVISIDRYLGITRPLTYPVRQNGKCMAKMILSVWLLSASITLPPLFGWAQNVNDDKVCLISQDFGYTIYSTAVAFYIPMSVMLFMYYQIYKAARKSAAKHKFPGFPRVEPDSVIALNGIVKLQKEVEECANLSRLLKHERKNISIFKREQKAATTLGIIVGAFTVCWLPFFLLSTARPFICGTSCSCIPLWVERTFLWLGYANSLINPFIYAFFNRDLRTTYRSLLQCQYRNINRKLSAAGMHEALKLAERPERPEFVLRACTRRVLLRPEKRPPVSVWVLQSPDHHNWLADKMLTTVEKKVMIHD

As for `CCCC(=O)Nc1ccc2[nH]cc(C3CCN(C)CC3)c2n1`, the Emax in assay [1] came out at 94%. In assay [2], a half-maximal response (EC50) required 13 nM. This molecule returned a Ki in assay [3] of 6.9 nM. In assay [4], this molecule displayed a Response of 12.4%.
For the molecule `CC(=O)Nc1ccc2[nH]cc(C3CCN(C)CC3)c2n1`, in assay [5], the EC50 was found to be 36 nM. The “Concentration of max response” value in [6] stood at 30 µM. For the same molecule, the Ki in assay [7] worked out at 270 nM; in assay [8], 250 nM; in [3] it was 5 nM; in assay [9], 620 nM. In assay [1], this molecule yielded an Emax of 98%. Also, the Efficacy in assay [10] came to 1.1; in assay [11], 1. Further, the Response in [4] turned out to be 5.7%.
Turning to `CCC(=O)Nc1ccc2[nH]cc(C3CCN(C)CC3)c2n1`, the Ki in assay [7] is 720 nM; in assay [12], 310 nM; in [13] it was 1120 nM; in assay [14], greater than 10000 nM; in assay [8], 730 nM; in assay [3] it was 5.5 nM. Besides, the Ki was found to be 1000 nM in assay [9], 2400 nM in assay [15], 3400 nM in [16] and 770 nM in assay [17]. In assay [1], this molecule registered an Emax of 88%. This molecule also returned an EC50 in assay [2] of 32 nM. Moreover, the Efficacy in assay [10] stood at 1; in assay [11] it was 1.2. Moreover, the Response in [4] is recorded as 3%.
For `CN1CCC(c2c[nH]c3ccc(NC(=O)c4ccsc4)nc23)CC1`, the Ki in assay [7] amounted to 1000 nM; in assay [8], 810 nM; in assay [3] it was 7.4 nM; in assay [9], 400 nM. The Emax in [1] is 84%. It took 9.4 nM to reach a half-maximal effect in assay [2] (EC50). Besides, the Efficacy came to 1.6 in assay [10] and 1 in [11]. The molecule also yielded a Response in assay [4] of 0%.
For the molecule `CN1CCC(c2c[nH]c3ccc(NC(=O)C4CC4)nc23)CC1`, the Ki worked out at 1700 nM in [7], 1800 nM in assay [8], 9.8 nM in assay [3] and 1400 nM in [9]. In assay [1], this molecule gave an Emax of 77%. The EC50 in [2] came out at 34 nM. The molecule further showed a Response in assay [4] of 2.3%. For the same molecule, in assay [11], the Efficacy was determined as 1.4.
As for `CN1CCC(c2c[nH]c3ccc(NC(=O)c4ccc(C#N)cc4)nc23)CC1`, the “Concentration of max response” value in [6] is 30 µM. The Ki in assay [7] was determined as 310 nM; in assay [8] it was 380 nM; in [3] it was 7.2 nM; in [9] it was 31 nM. For the same molecule, the Response in [4] is 1.1%. This molecule had an Efficacy in assay [11] of 1.5.
On to `CN1CCC(c2c[nH]c3ccc(NC(=O)c4ccccc4)nc23)CC1`, for which the Ki was found to be 820 nM in [7], 1000 nM in assay [8], 7.3 nM in assay [3] and 72 nM in assay [9]. Moreover, the Efficacy in [10] is 1.6; in assay [11] it was 1.1. Also, the Response in [4] amounted to 0%.
On to `CN1CCC(c2c[nH]c3ccc(NC(=O)c4ccc(F)cc4)nc23)CC1`, for which the Ki in assay [7] was 1200 nM; in assay [12], 1900 nM; in [13], greater than 10000 nM; in assay [14], greater than 10000 nM; in [8] it was 730 nM; in assay [3], 7.6 nM. In addition, the Ki in [9] is 56 nM; in assay [15], 4000 nM; in [16], 4800 nM; in assay [17] it was 660 nM; in [18], greater than 5000 nM. This molecule gave a Response in assay [4] of 16%.
With `CN1CCC(c2c[nH]c3ccc(NC(=O)C4CCC4)nc23)CC1`, the Ki in assay [7] was 380 nM; in [8], 900 nM; in assay [3] it was 8.7 nM; in assay [9], 2000 nM. In addition, in [1], the Emax is 81%. The molecule also displayed an EC50 in [2] of 21 nM. In [4], this molecule gave a Response of 17%.

What is called Emax is the size of the effect at its maximum, as opposed to the concentration needed. Usually EC50 stands for the concentration giving half of the maximal effect. Higher therefore signals a less potent agent. As usually defined, the Ki is a measure of affinity in units of concentration, obtained from inhibition or displacement. Read a low Ki as higher affinity.
